# Compound activity deposited in PubChem BioAssay by The Scripps Research Institute Molecular Screening Center.
# In the library only some 1.6% were active in any assay of this set; here they are far more common.
# DAGLB inh: blocks human DAGLB lipase activity; HEK293T DAGLB membrane lysate, EnzChek fluorogenic substrate; hit rate 0.059% among 340,000; inhibition, % at 5.17 µM; Q8NCG7; AID 504411; in the data active = inhibition above about 34%
# Target sequence (Q8NCG7 whole entry, looked up): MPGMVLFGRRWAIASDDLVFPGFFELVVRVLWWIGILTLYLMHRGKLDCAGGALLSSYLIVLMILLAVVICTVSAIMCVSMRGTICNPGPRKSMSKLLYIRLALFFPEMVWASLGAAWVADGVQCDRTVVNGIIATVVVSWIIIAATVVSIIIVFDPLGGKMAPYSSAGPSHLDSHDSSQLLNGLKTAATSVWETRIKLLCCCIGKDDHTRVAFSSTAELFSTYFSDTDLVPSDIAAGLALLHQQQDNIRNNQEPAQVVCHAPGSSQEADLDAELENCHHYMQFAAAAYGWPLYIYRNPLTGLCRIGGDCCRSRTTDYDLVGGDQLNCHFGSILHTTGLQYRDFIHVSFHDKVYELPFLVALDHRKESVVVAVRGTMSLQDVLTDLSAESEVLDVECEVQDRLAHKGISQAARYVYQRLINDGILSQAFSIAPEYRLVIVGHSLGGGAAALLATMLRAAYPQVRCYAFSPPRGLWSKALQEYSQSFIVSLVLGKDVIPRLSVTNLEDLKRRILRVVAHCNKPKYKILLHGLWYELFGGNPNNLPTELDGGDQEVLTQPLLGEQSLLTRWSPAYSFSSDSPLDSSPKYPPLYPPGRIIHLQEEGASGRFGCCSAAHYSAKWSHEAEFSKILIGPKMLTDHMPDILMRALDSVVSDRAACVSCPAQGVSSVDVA
# mABHD4 FP: inhibitors of mouse ABHD4. purified mABHD4, FP-Rh probe fluorescence polarization. inhibition, % at 8.92 µM. hit rate 0.54% among 370,000. AID 720543;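 active = inhibition exceeding the mean over every tested compound plus 3 SD, cut at about 30% in these data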
#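 Assay system: mABHD4 protein; medium: HEPES pH 7.0, NaCl, Pluronic buffer; dosing: 8.92 µM, single dose; schedule: 45 min + 60 min at 25 °C; signal: FP readout, ex 525 nm / em 598 nm; read-out: normalized percent inhibition of probe labeling; repeats: single replicate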
# SIAE inh: human SIAE inhibition, primary screen; SIAE FP-Rh probe binding, fluorescence polarization; inhibition, % at 9.66 µM; hit rate 0.69% among 370,000; AID 1053197; Q9HAT2;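 active = inhibition above a cutoff: mean of compounds within the control limits plus 3 SD of those, cut at about 17% in these data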
# HTRA1 inhibitor: blocks human HTRA1 serine peptidase. hit rate 0.5% among 340,000. recombinant HTRA1, FP-rhodamine activity-based probe, fluorescence polarization. AID 504803. inhibition, % at 5.96 µM. Q92743; in the data active = inhibition above about 36%
# TCR-CD3 inh: blocks the human TCR-CD3 interaction; inhibition, % at 9.4 µM; TAMRA-labeled TCR probe fluorescence, biochemical; AID 651800; hit rate 0.37% among 360,000; in the data active = inhibition above about 19%;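 note: recombinant mutant TCR 2C K166C tagged with TAMRA read by polarization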
# ABHD4 confirm: ABHD4 (mouse) inhibition, FP confirmation. purified mABHD4, FP-Rh probe fluorescence polarization. shares compounds with mABHD4 FP. hit rate 55% among 1,800. inhibition, % at 8.92 µM;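 active = mean inhibition across replicates above the hit cutoff set in the primary screen, cut at about 30% in these data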
# Hits are given with their value; n = inactive; x = no result given; + = active, no number.
SMILES,DAGLB inh,mABHD4 FP,SIAE inh,HTRA1 inhibitor,TCR-CD3 inh,ABHD4 confirm
CCCCc1c(-c2ccccc2OC)ncn1Cc1cccc(F)c1F,x,n,n,x,n,x
CCOC(=O)C1=NOC(C(=O)NC2CCCC2)(C(=O)C2CC2)C1 (stereo not drawn),x,n,n,x,x,x
COc1ccccc1NC(=O)OC1CCC12CCCCC2 (stereo not drawn),x,n,n,x,x,x
Nc1ncc(-c2ccc(F)cc2)nc1N1CCN(CCO)CC1,x,n,n,x,n,x
CCOc1cc(CNc2ccc3[nH]c(=O)[nH]c3c2)ccc1OCC(=O)NC(C)(C)C,n,n,n,n,n,x
COc1cc2c(oc(=O)c3cc(C)cc(OC)c32)c2c(C3OC(C)C(O)C(C)(O)C3O)ccc(O)c12 (stereo not drawn),n,38,n,n,n,n
COC(=O)c1cc2c(c3c4cc(OC)ccc4n(S(=O)(=O)c4ccc(F)cc4)c13)C(=O)N(Cc1ccccc1)C2,x,n,n,x,n,x
COC1=C[C@H](C(=O)NCCNC(C)=O)[C@@]2(C)Cc3ccccc3[C@H]2CC1=O,x,n,n,x,x,x
Cc1cc(Oc2cccnc2)ccc1NC(=O)Cc1c(C)[nH]c2ccccc12,x,n,n,x,n,x
COc1ccc(-n2nc3c(=O)[nH][nH]c3cc2=O)cc1,n,32,n,n,n,42
COc1cc(/C=C2\SC(=S)N(Nc3ccccc3)C2=O)cc(OC)c1OC,n,33.3,n,n,n,40.2
CCCC1=Nc2cc(C(=O)N3CCCC3)ccc2Sc2ccc(C)cc21,n,31.9,n,n,n,n
Cn1c(SCC(=O)c2ccc(O)c(O)c2)nnc1-c1ccccc1,n,n,n,n,n,x
Cc1ccccc1C(=O)Oc1cccc2c(O)cccc12,n,n,n,n,n,x
COc1ccc(OC)c(N/C(C)=C/C(=O)c2ccccc2)c1,n,n,n,n,n,x
N#C/C(=C\c1ccc(-c2ccccc2)o1)C(=O)Nn1cnnc1,n,47,n,n,n,n
CC(=O)Nc1ccc(S(=O)(=O)NCC2CCN(C(=O)C(=O)c3cc4ccccc4o3)CC2)cc1,x,n,n,x,n,x
Clc1cccc(-c2ccc(-c3nc4ccccn4c3NCc3ccccc3)cc2)c1,n,37.2,n,n,n,33.3
CN1c2ccccc2Sc2cc(N)ccc21,n,36.9,n,n,n,62.8
COc1cccc(Nc2nc(NCCO)c3ccccc3n2)c1,n,39.1,n,n,n,47.3
Cc1ccccc1NC(=O)Cc1nc(COC(=O)c2cc([N+](=O)[O-])ccc2NCCO)cs1,n,39.5,n,n,n,n
C[C@H]1[C@@H](c2ccccc2)Oc2c(Cl)cccc2S(=O)(=O)N1C,x,n,n,x,n,x
O=C(Nc1ccc2c(c1)OCO2)NC1CCN(S(=O)(=O)c2ccc(F)cc2)CC1,x,n,n,x,x,x
Cc1cc2c(c(=O)o1)[C@@]1(C(=O)N(C)c3cccc(Br)c31)C1=C(CCCC1=O)O2,x,n,n,x,n,x
C(=C\c1ccccc1)/CN1CCN(C(c2ccccc2)c2ccccc2)CC1,n,95.2,n,n,n,n
SMILES,DAGLB inh,mABHD4 FP,SIAE inh,HTRA1 inhibitor,TCR-CD3 inh,ABHD4 confirm
COc1cccc(C(=O)OCC(=O)NC23CC4CC(CC(C4)C2)C3)c1,n,n,n,n,n,x
CC(=O)Nc1cccc(/C(C)=N/Nc2ccc(S(=O)(=O)Nc3ccccc3C(=O)O)cc2[N+](=O)[O-])c1,n,42.4,n,n,n,63.0
O=C(C1CCN(c2cncnc2)CC1)N1CCCC1,x,n,n,x,x,x
C=CCNC(=S)NNC(=O)c1cccc2ccccc12,n,n,n,n,n,x
Cc1ccc(C)c(N=Nc2nc3ccccc3n2C)c1,n,n,n,n,n,x
COCCNC(=O)c1oc2ccc3c(c2c1C)C(O)CC(C)(C)O3 (stereo not drawn),n,n,n,n,n,x
COC(=O)C[C@@H]1C[C@H]2c3cc(NC(=O)Nc4ccccc4F)ccc3O[C@H]2[C@@H](CO)O1,x,n,n,x,n,x
CCOc1cc(OCC)cc(C(=O)N2CCC[C@@H]2C(=O)N2CCC[C@@H]2C(=O)NCc2cccc(OC)c2)c1,x,n,n,x,n,x
COc1cc(CNc2ccc3[nH]c(=O)[nH]c3c2)cc(Cl)c1OCC(=O)NC(C)(C)C,n,40,n,n,n,36
Cc1ccc2nc(CSc3nc(C)cc(C)c3C#N)[nH]c2c1,n,44.3,n,n,n,n
CCc1nnc(NC(=O)c2ccc(S(=O)(=O)N3CCc4ccccc4C3)cc2)s1,n,n,n,n,n,x
Cc1ccc(C(=O)NNC2=Nc3cccc4cccc2c34)cc1,n,30.0,n,n,n,n
COCc1[nH]nc2c1C(c1ccc(C)cc1)NC2=O (stereo not drawn),x,n,n,x,n,x
O=S(=O)(Nc1cc(Sc2ncn[nH]2)c(O)c2ccccc12)c1ccccc1,x,n,n,x,n,x
CC(C)C[C@H]1COc2cc(Br)ccc2S(=O)(=O)N1Cc1cn(Cc2ccc(F)cc2)nn1,x,n,n,x,x,x
CCCCCCCOC(=O)C[N+](C)(C)CCOC1CC2CCC1(C)C2(C)C (stereo not drawn),n,37.7,n,n,n,50.2
COc1ccc2ccccc2c1/C=N/Nc1ccc(Cl)c(C(=O)O)c1,n,36.7,n,n,n,52.1
CCCCOc1ccc(C2OC34CCCCC3C(C#N)(C#N)C2(C#N)C(=N)O4)cc1 (stereo not drawn),n,x,x,n,x,x
COc1ccc(CN2C(=O)c3ccnn3CC2(C)c2nnnn2-c2c(C)cccc2C)cc1 (stereo not drawn),x,n,n,x,x,x
CCNc1sc(C(=O)c2cccs2)c(N)c1-c1nc2ccccc2s1,n,33,n,n,n,n
Cc1cccc(OCCC(=O)Nc2ccc(N3CCOCC3)cc2N2CCOCC2)c1,n,34.5,n,n,n,n
O=C(O)c1[nH]c2ccccc2c1C(c1c(F)cccc1Cl)c1c(C(=O)O)[nH]c2ccccc12,n,42.1,n,n,n,50.0
Cc1cc(-c2nc3cccnc3s2)ccc1NS(=O)(=O)c1cccs1,n,46.1,n,n,n,n
O=C(Nc1ccc([N+](=O)[O-])cc1)C(=O)Nc1cccc(C(=O)O)c1,n,30.1,n,n,n,n
O=C(N/N=C/c1ccncc1)c1cc2ccccc2cc1O,n,42.6,n,n,n,n
SMILES,DAGLB inh,mABHD4 FP,SIAE inh,HTRA1 inhibitor,TCR-CD3 inh,ABHD4 confirm
COC(=O)C1=C(N)Oc2cc(N(C)C)ccc2C1c1ccccc1OC (stereo not drawn),n,47.4,n,n,n,n
CC1=NN(Cc2ccccc2)C(=O)C1C(c1ccc(Cl)cc1)C(C#N)C#N (stereo not drawn),n,82.8,n,n,n,n
O=C(OC12CCCN(C1)/C(=C/c1cccnc1)C2)c1cccc(F)c1 (stereo not drawn),x,n,n,x,x,x
COc1ccc(-c2nc3ccccc3nc2-c2ccc(OC)cc2)cc1,n,n,n,n,n,x
COc1ccc2ccccc2c1/C=N/Nc1cccc(C(=O)O)c1,n,37.4,n,n,n,32.5
NC(=S)NN=Cc1nccc2c(N)cccc12,n,36.4,n,n,n,43.8
NS(=O)(=O)c1cccc2c1c([N+](=O)[O-])cc1nc(O)c(O)nc12,n,30.7,n,n,n,n
